Laboratory results reported in ChEMBL document CHEMBL4251638, “Amino acid conjugated antimicrobial drugs: Synthesis, lipophilicity- activity relationship, antibacterial and urease inhibition activity” (Eur J Med Chem, 2018).
In brackets after ≈: the same amount, converted by molar mass. Activity calls are given as the source filed them. The rule behind the calls is not given here.

Columns and labels:
[1] = test system: Bacillus spizizenii; assay: Antibacterial activity against Bacillus subtilis ATCC 6633 after overnight incubation by microbroth dilution method; format: functional
How it was run: (§1)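 Strains grown on nutrient agar, 37°C, 24 h. Inoculum from colony in nutrient broth, 24 h at 37°C, adjusted to McFarland 0.5, about 5 × 10^4 CFU/ml per well. DMSO stocks (4 mg/mL) serially diluted in nutrient broth to final 256 to 0.16 µg/mL. Incubated overnight at 37°C. MIC90 is the lowest concentration inhibiting growth. DMSO 1% final as negative control. Run in triplicate.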

[2] = test system: Escherichia coli; assay: Antibacterial activity against Escherichia coli ATCC 25922 after overnight incubation by microbroth dilution method; format: functional; how it was run: as §1
[3] = test system: Staphylococcus aureus; assay: Antibacterial activity against Staphylococcus aureus ATCC 6538 after overnight incubation by microbroth dilution method; format: functional; how it was run: as §1
[4] = test system: Pseudomonas aeruginosa; assay: Antibacterial activity against Pseudomonas aeruginosa ATCC 15442 after overnight incubation by microbroth dilution method; format: functional; how it was run: as §1
[5] = Inhibition of Bacillus pasteurii urease using urea as substrate measured after 20 mins by phenol reagent based assay; design: species or system Sporosarcina pasteurii
How it was run: (§2)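 Indophenol method. Enzyme incubated with compound in buffer containing 100 mM urea at 30 °C for 20 min. Phenol reagent (1% w/v phenol, 0.005% w/v sodium nitroprusside) then alkali reagent (0.5% w/v NaOH, 0.1% v/v […]) added. Absorbance read at 630 nm as change per min. Thiourea was the reference inhibitor.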

[6] = test system: Salmonella typhimurium; assay: Antibacterial activity against Salmonella typhimurium ATCC 14028 after overnight incubation by microbroth dilution method; format: functional, Salmonella enterica subsp. enterica serovar Typhimurium; details: Salmonella enterica
[7] = test system: Salmonella typhimurium; details: Salmonella enterica subsp. enterica serovar Typhimurium; ATCC 14028
[8] = test system: Sporosarcina pasteurii; assay: Inhibition of Bacillus pasteurii urease using urea as substrate measured after 20 mins by phenol reagent based assay relative to control; how it was run: as §2

| SMILES | MIC90 [1] | MIC90 [2] | MIC90 [3] | MIC90 [4] | IC50 [5] | MIC90 [6] | MIC90 [7] | inhibition [8] |
| --- | --- | --- | --- | --- | --- | --- | --- | --- |
| COc1nc(Nc2nc(N)ncc2Cc2cc(OC)c(OC)c(OC)c2)nc(OC(=O)C(N)C(C)C)n1 (configuration not stated) | 124 µM (≈ 64 µg/mL) | 62.2 µM (≈ 32 µg/mL) | 166 µM (≈ 85.3 µg/mL) | 51.7 µM (≈ 26.6 µg/mL) | 19.3 µM | 82.8 µM (≈ 42.6 µg/mL) |  |  |
| COc1nc(OCCn2c([N+](=O)[O-])cnc2C)nc(OC(=O)C(N)Cc2c[nH]c3ccccc23)n1 (configuration not stated) | 13 µM (≈ 6.27 µg/mL) | 2 µM (≈ 0.965 µg/mL) | 16.5 µM (≈ 7.96 µg/mL) | 4 µM (≈ 1.93 µg/mL) | 16.3 µM | 6.8 µM (≈ 3.28 µg/mL) |  |  |
| COc1nc(OC(=O)C(N)C(C)C)nc(Oc2c(OC)cc(Cc3cnc(N)nc3N)cc2OC)n1 (configuration not stated) | 7.9 µM (≈ 3.95 µg/mL) | 6.6 µM (≈ 3.3 µg/mL) | 10.6 µM (≈ 5.31 µg/mL) | 6.6 µM (≈ 3.3 µg/mL) | 6.23 µM | 15.9 µM (≈ 7.96 µg/mL) |  |  |
| Cc1ncc([N+](=O)[O-])n1CCOC(=O)C(N)Cc1ccccc1 (configuration not stated) | 83.6 µM (≈ 26.6 µg/mL) | 201 µM (≈ 64 µg/mL) | 50.3 µM (≈ 16 µg/mL) | 268 µM (≈ 85.3 µg/mL) | 27.4 µM | 201 µM (≈ 64 µg/mL) |  |  |
| O=C(O)c1cn(C2CC2)c2cc(N3CCNCC3)c(F)cc2c1=O [CIPROFLOXACIN] | 30.2 µM (≈ 10 µg/mL) | 30.2 µM (≈ 10 µg/mL) | 30.2 µM (≈ 10 µg/mL) | 30.2 µM (≈ 10 µg/mL) |  |  |  |  |
| NC(Cc1ccccc1)C(=O)NNC(=O)c1ccncc1 (configuration not stated) | inactive | inactive | inactive | inactive | 21.1 µM |  | inactive |  |
| COc1nc(Nc2nc(N)ncc2Cc2cc(OC)c(OC)c(OC)c2)nc(OC(=O)C(N)Cc2ccccc2)n1 (configuration not stated) | 228 µM (≈ 128 µg/mL) | 47.3 µM (≈ 26.6 µg/mL) | 303 µM (≈ 171 µg/mL) | 28.4 µM (≈ 16 µg/mL) | 13.8 µM | 56.8 µM (≈ 32 µg/mL) |  |  |
| NC(N)=S [THIOUREA] |  |  |  |  | 21 µM |  |  |  |
| COc1cc(Cc2cnc(N)nc2NC(=O)C(N)Cc2c[nH]c3ccccc23)cc(OC)c1OC (configuration not stated) | 224 µM (≈ 107 µg/mL) | 67.1 µM (≈ 32 µg/mL) | 134 µM (≈ 64 µg/mL) | 67.1 µM (≈ 32 µg/mL) | 35.1 µM | 55.8 µM (≈ 26.6 µg/mL) |  |  |
| COc1nc(NNC(=O)c2ccncc2)nc(OC(=O)C(N)Cc2ccccc2)n1 (configuration not stated) | 156 µM (≈ 63.9 µg/mL) | 52 µM (≈ 21.3 µg/mL) | 104 µM (≈ 42.6 µg/mL) | 65 µM (≈ 26.6 µg/mL) | 31 µM | 78 µM (≈ 31.9 µg/mL) |  |  |
| CC[C@H]1OC(=O)[C@H](C)[C@@H](O[C@H]2C[C@@](C)(OC)[C@@H](O)[C@H](C)O2)[C@H](C)[C@@H](O[C@@H]2O[C@H](C)C[C@H](N(C)C)[C@H]2O)[C@](C)(O)C[C@@H](C)/C(=N\OCOCCOC)[C@H](C)[C@@H](O)[C@]1(C)O [ROXITHROMYCIN] | 0.6 µM (≈ 0.502 µg/mL) | 0.6 µM (≈ 0.502 µg/mL) | 0.6 µM (≈ 0.502 µg/mL) | 0.3 µM (≈ 0.251 µg/mL) |  |  |  |  |
| COc1nc(NNC(=O)c2ccncc2)nc(OC(=O)C(N)C(C)C)n1 (configuration not stated) | 177 µM (≈ 64 µg/mL) | 59 µM (≈ 21.3 µg/mL) | 118 µM (≈ 42.6 µg/mL) | 74 µM (≈ 26.7 µg/mL) | 29.3 µM | 74 µM (≈ 26.7 µg/mL) |  |  |
| COc1nc(OC(=O)C(N)Cc2ccccc2)nc(Oc2c(OC)cc(Cc3cnc(N)nc3N)cc2OC)n1 (configuration not stated) | 19.3 µM (≈ 10.6 µg/mL) | 3.6 µM (≈ 1.97 µg/mL) | 12 µM (≈ 6.58 µg/mL) | 6 µM (≈ 3.29 µg/mL) | 8.33 µM | 7.3 µM (≈ 4 µg/mL) |  |  |
| NC(Cc1c[nH]c2ccccc12)C(=O)NNC(=O)c1ccncc1 (configuration not stated) | 98.9 µM (≈ 32 µg/mL) | 528 µM (≈ 171 µg/mL) | 98.9 µM (≈ 32 µg/mL) | 660 µM (≈ 213 µg/mL) | 37 µM | 792 µM (≈ 256 µg/mL) |  |  |
| COc1nc(OCCn2c([N+](=O)[O-])cnc2C)nc(OC(=O)C(N)C(C)C)n1 (configuration not stated) | 81 µM (≈ 32 µg/mL) | 67.3 µM (≈ 26.6 µg/mL) | 81 µM (≈ 32 µg/mL) | 54 µM (≈ 21.4 µg/mL) | 19.5 µM | 81 µM (≈ 32 µg/mL) |  |  |
| Cc1ncc([N+](=O)[O-])n1CCO | inactive | inactive | inactive | inactive |  |  |  | 13% |
| COc1cc(Cc2cnc(N)nc2NC(=O)C(N)Cc2ccccc2)cc(OC)c1OC (configuration not stated) | 244 µM (≈ 107 µg/mL) | 73.1 µM (≈ 32 µg/mL) | 244 µM (≈ 107 µg/mL) | 73.1 µM (≈ 32 µg/mL) | 31.3 µM | 97.4 µM (≈ 42.6 µg/mL) |  |  |
| COc1cc(Cc2cnc(N)nc2N)cc(OC)c1OC [TRIMETHOPRIM] |  | 55.1 µM (≈ 16 µg/mL) | 22.7 µM (≈ 6.59 µg/mL) |  |  |  |  |  |
| COc1nc(Nc2nc(N)ncc2Cc2cc(OC)c(OC)c(OC)c2)nc(OC(=O)C(N)Cc2c[nH]c3ccccc23)n1 (configuration not stated) | 213 µM (≈ 128 µg/mL) | 53.2 µM (≈ 32 µg/mL) | 213 µM (≈ 128 µg/mL) | 53.2 µM (≈ 32 µg/mL) | 12 µM | 53.2 µM (≈ 32 µg/mL) |  |  |
| Cc1ncc([N+](=O)[O-])n1CCOC(=O)C(N)C(C)C (configuration not stated) | 158 µM (≈ 42.7 µg/mL) | 473 µM (≈ 128 µg/mL) | 118 µM (≈ 32 µg/mL) | 474 µM (≈ 128 µg/mL) | 29.5 µM | 632 µM (≈ 171 µg/mL) |  |  |
| CC(C)C(N)C(=O)NNC(=O)c1ccncc1 (configuration not stated) | inactive | inactive | inactive | inactive | 48.6 µM |  | inactive |  |
| COc1nc(NNC(=O)c2ccncc2)nc(OC(=O)C(N)Cc2c[nH]c3ccccc23)n1 (configuration not stated) | 71 µM (≈ 31.8 µg/mL) | 36 µM (≈ 16.1 µg/mL) | 47.5 µM (≈ 21.3 µg/mL) | 60 µM (≈ 26.9 µg/mL) | 37.3 µM | 36 µM (≈ 16.1 µg/mL) |  |  |
| COc1nc(OC(=O)C(N)Cc2c[nH]c3ccccc23)nc(Oc2c(OC)cc(Cc3cnc(N)nc3N)cc2OC)n1 (configuration not stated) | 6.8 µM (≈ 4 µg/mL) | 1.1 µM (≈ 0.646 µg/mL) | 3.4 µM (≈ 2 µg/mL) | 1.4 µM (≈ 0.823 µg/mL) | 11.5 µM | 2.3 µM (≈ 1.35 µg/mL) |  |  |
| NNC(=O)c1ccncc1 | inactive | inactive | inactive | inactive |  |  | inactive |  |
| COc1cc(Cc2cnc(N)nc2NC(=O)C(N)C(C)C)cc(OC)c1OC (configuration not stated) | 68.3 µM (≈ 26.6 µg/mL) | 164 µM (≈ 64 µg/mL) | 82.2 µM (≈ 32 µg/mL) | 137 µM (≈ 53.3 µg/mL) | 52.4 µM | 219 µM (≈ 85.3 µg/mL) |  |  |
| COc1nc(OCCn2c([N+](=O)[O-])cnc2C)nc(OC(=O)C(N)Cc2ccccc2)n1 (configuration not stated) | 18 µM (≈ 7.98 µg/mL) | 7.4 µM (≈ 3.28 µg/mL) | 24 µM (≈ 10.6 µg/mL) | 9 µM (≈ 3.99 µg/mL) | 11.4 µM | 18 µM (≈ 7.98 µg/mL) |  |  |
| Cc1ncc([N+](=O)[O-])n1CCOC(=O)C(N)Cc1c[nH]c2ccccc12 (configuration not stated) | 239 µM (≈ 85.4 µg/mL) | 74.4 µM (≈ 26.6 µg/mL) | 179 µM (≈ 64 µg/mL) | 119 µM (≈ 42.6 µg/mL) | 13.6 µM | 89.5 µM (≈ 32 µg/mL) |  |  |
